Measured values: ChEMBL document CHEMBL1629420, “Structure-cytotoxicity relationship in a series of N-phosphorus substituted E,E-3,5-bis(3-pyridinylmethylene)- and E,E-3,5-bis(4-pyridinylmethylene)piperid-4-ones” (Eur J Med Chem, 2010)

Assays:
Type in all cases: functional, cell-based
[1] = Cytotoxicity against human multi drug resistant subclone KB 8.5 cells after 72 hrs by MTT assay
Outline: (§1)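 Cells grown in RPMI-1640 with 10% FBS, 2 mM L-glutamine and gentamicin; seeded at 1 × 10⁴ cells/well and left to attach overnight at 37 °C, 5% CO₂. Compounds were dissolved in DMSO, diluted into FBS-free medium and tested at 5 × 10⁻⁵, 10⁻⁵, 10⁻⁶ and 10⁻⁷ M for 72 h. MTT was added for 3 h, formazan dissolved in DMSO and read at 590 nm. Triplicates; IC50 derived graphically from % viability loss versus untreated controls.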

[2] = Cytotoxicity against human Caov3 cells after 72 hrs by MTT assay; details: Caov-3, 72 h; outline: as §1
[3] = Cytotoxicity against human KB3-1 cells after 72 hrs by MTT assay; details: KB 3-1, 72 h; outline: as §1
[4] = tested on: A549; assay: Cytotoxicity against human A549 cells after 72 hrs by MTT assay; details: A549, 72 h
Outline: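 Compounds were dissolved in DMSO, diluted into FBS-free medium and tested at 5 × 10⁻⁵, 10⁻⁵, 10⁻⁶ and 10⁻⁷ M for 72 h. MTT was added for 3 h, formazan dissolved in DMSO and read at 590 nm. Triplicates; IC50 derived graphically from % viability loss versus untreated controls.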

SMILES: CN1C/C(=C\c2ccncc2)C(=O)/C(=C/c2ccncc2)C1
- IC50 [1]: 7.4 µM
- IC50 [2]: 5.1 µM
- IC50 [3]: 3 µM
- IC50 [4]: 4.2 µM

SMILES: CN1C/C(=C\c2cccnc2)C(=O)/C(=C/c2cccnc2)C1
- IC50 [1]: 40.4 µM
- IC50 [2]: > 20 µM
- IC50 [3]: 20.2 µM
- IC50 [4]: > 20 µM

SMILES: O=C1/C(=C/c2cccnc2)CNC/C1=C\c1cccnc1
- IC50 [1]: 30 µM
- IC50 [2]: 9.2 µM
- IC50 [3]: 24.4 µM
- IC50 [4]: 11.1 µM

SMILES: CCOP(=O)(OCC)N1C/C(=C\c2cccnc2)C(=O)/C(=C/c2cccnc2)C1
- IC50 [1]: 5.3 µM
- IC50 [2]: 8.1 µM
- IC50 [3]: 5 µM
- IC50 [4]: 10.4 µM

SMILES: CCOP(=O)(CCN1C/C(=C\c2cccnc2)C(=O)/C(=C/c2cccnc2)C1)OCC
- IC50 [1]: > 40 µM
- IC50 [2]: > 40 µM
- IC50 [3]: > 40 µM
- IC50 [4]: > 40 µM

SMILES: CCOP(=O)(CCCCN1C/C(=C\c2cccnc2)C(=O)/C(=C/c2cccnc2)C1)OCC
- IC50 [1]: 9.5 µM
- IC50 [2]: 6.2 µM
- IC50 [3]: 6.1 µM
- IC50 [4]: 15.4 µM

SMILES: O=C1/C(=C/c2ccncc2)CNC/C1=C\c1ccncc1
- IC50 [1]: 8.5 µM
- IC50 [2]: 6 µM
- IC50 [3]: 5 µM
- IC50 [4]: 10.3 µM

SMILES: CCOP(=O)(OCC)N1C/C(=C\c2ccncc2)C(=O)/C(=C/c2ccncc2)C1
- IC50 [1]: 5.1 µM
- IC50 [2]: 4.3 µM
- IC50 [3]: 2.1 µM
- IC50 [4]: 8.2 µM

SMILES: N[C@@H](Cc1ccc(N(CCCl)CCCl)cc1)C(=O)O
- IC50 [2]: 50 µM

SMILES: COc1cccc2c1C(=O)c1c(O)c3c(c(O)c1C2=O)C[C@@](O)(C(=O)CO)C[C@@H]3O[C@H]1C[C@H](N)[C@H](O)[C@H](C)O1 [DOXORUBICIN]
- IC50 [1]: 3.3 µM
